Values after ≈ are worked out from the molar mass of the structure shown.
Columns and labels:
Gamma-secretase = test: Modulatory activity of gamma secretase in human H4 cells overexpressing human APP695 K595N/M596L mutant assessed as decrease in amyloidbeta42 levels at 24 hrs by Alphalisa method; format: cell-based
Outline: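 H4 neuroglioma cells stably expressing APP695 Swedish mutant, in IMDM with 10% FCS and […] hygromycin B, at 37 °C, 5% CO2. Compounds added 3-4 h after plating and incubated 24 h, typically 4 µM down to 0.0013 µM in half-log steps (8 points), final Me2SO 0.4%. Secreted Aβ in supernatant quantified by AlphaLisa (3 h antibody mix, then donor beads 30 min, RT). IC50 by nonlinear regression.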

[1] = Solubility of compound in PBS buffer at pH 6.5 incubated for over night by HPLC-UV based LYSA assay; format: physicochemical
Outline: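 Duplicate samples from 10 mM DMSO stocks. DMSO evaporated, residue dissolved in 0.05 M phosphate buffer, pH 6.5, stirred 1 h, shaken 2 h, left overnight, then filtered. Filtrate and its 1/10 dilution measured by direct UV or HPLC-UV against a four-point calibration curve.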

[2] = Distribution coefficient between 1-octanol and phosphate buffer, logD of the compound after 24 hrs by shake flask assay; format: physicochemical; conditions: 1-octanol/phosphate buffer
Outline: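 CAMDIS high-throughput shake-flask method. PVDF membranes impregnated with 1-octanol are dipped in 25 mM phosphate buffer, pH 7.4, containing the compound, then shaken 24 h at 23 °C. Remaining aqueous concentration measured by LC/MS. logD calculated from the aqueous concentration with and without octanol impregnation, and the phase ratio.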

Row | SMILES | IC50 (Gamma-secretase) [nM] | solubility at 12 h [1] [µg/mL] | logD at 24 h [2]
1 | Cc1nnc(-c2ccc(Nc3nc4n(n3)CCCN4c3ccc(OC(F)(F)F)cc3)cc2)o1 | 227 | < 0.1 | > 4
2 | Cc1nnc(C23CC(Nc4nc(Cc5ccc(Cl)cc5)cc(C(C)(C)O)n4)(C2)C3)o1 | 520 | 11 (≈ 25.8 µM) | 4
3 | Cc1nnc(C23CCC(Nc4nc5n(n4)CCCN5c4ccc(OC(F)(F)F)cc4)(CC2)CC3)o1 | 21 | 0.4 (≈ 0.817 µM) | 3.7
4 | Cc1nnc(C23CC(Nc4nc5n(n4)CCCN5c4cccc(Cl)c4)(C2)C3)o1 | 777 | 167 (≈ 420 µM) | 2.4
5 | Cc1nnc(-c2ccc(Nc3nc4n(n3)CCCN4c3cccc(Cl)c3)cc2)o1 | 95 | < 0.1 | 3.2
6 | Cc1cc(C23CC(Nc4nc5n(n4)CCCC[C@H]5c4ccc(F)c(F)c4F)(C2)C3)ncn1 | 11 | 1 (≈ 2.27 µM) | 3.8
7 | Cc1nnc(-c2ccc(Nc3nc(Oc4cccc(Cl)c4)n(C(C)C)n3)cc2)o1 | 510 | < 0.1 | > 4
8 | Cc1nnc(N2CC3CCC(C2)C3Nc2nc3n(n2)CCCN3c2cccc(Cl)c2)o1 (centres undefined) | 34 | 233 (≈ 528 µM) | 2.7
9 | Cc1nnc(C23CCC(Nc4nc(Oc5cccc(Cl)c5)n(C(C)C)n4)(CC2)CC3)o1 | 118 | 15 (≈ 33.9 µM) | 4.1
10 | Cc1nnc(N2CC3CCC(C2)C3Nc2nc3n(n2)CCCN3c2ccc(OC(F)(F)F)cc2)o1 (centres undefined) | 46 | 106 (≈ 216 µM) | 3.5
11 | Cc1nnc(N2CC3CCC(C2)C3Nc2nc(Cc3ccc(Cl)cc3)cc(C(C)(C)O)n2)o1 (centres undefined) | 38 | 18 (≈ 38.4 µM) | 4
12 | Cc1nnc(C23CCC(Nc4nc5n(n4)CCCN5c4cccc(Cl)c4)(CC2)CC3)o1 | 114 | 132 (≈ 300 µM) | 3.1
13 | Cc1nnc(C23CCC(Nc4nc(Cc5ccc(Cl)cc5)cc(C(C)(C)O)n4)(CC2)CC3)o1 | 146 | < 0.1 | > 4
14 | Cc1nnc(N2CC3CCC(C2)C3Nc2nc(Oc3cccc(Cl)c3)n(C(C)C)n2)o1 (centres undefined) | 42 | 104 (≈ 234 µM) | 3.6
15 | Cc1nnc(-c2ccc(Nc3nc(Cc4ccc(Cl)cc4)cc(C(C)(C)O)n3)cc2)o1 | 478 | < 0.1 | > 4
16 | Cc1nnc(C23CC(Nc4nc(Oc5cccc(Cl)c5)n(C(C)C)n4)(C2)C3)o1 | 214 | 88 (≈ 220 µM) | 4.1
17 | Cc1nnc(C23CC(Nc4nc5n(n4)CCCN5c4ccc(OC(F)(F)F)cc4)(C2)C3)o1 | 587 | 3.2 (≈ 7.15 µM) | 2.8
18 | Cc1cc(N2CC3CCC(C2)C3Nc2nc3n(n2)CCCC[C@H]3c2ccc(F)c(F)c2F)ncn1 (some centres undefined) | 17 | 7 (≈ 14.5 µM) | 3.4

Source: ChEMBL document CHEMBL4732036, “Phenyl bioisosteres in medicinal chemistry: discovery of novel gamma-secretase modulators as a potential treatment for Alzheimer''s disease” (RSC Med Chem, 2021)
